# Assay outcomes (PubChem BioAssay)
# KCC2 mod: KCC2 (human) Cl- transport modulation. 190,000 compounds, 2.2% hits. KCC2 cells, thallium flux FluoZin-2 fluorescence. B-score of Tl+ flux slope (higher = more flux/activation; lower = inhibition) at 10 µM. Q9H2X9;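 active = thallium flux slope and its plate-corrected score both differing from the plate sample mean at a set confidence after two filtering rounds, in either direction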;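 note: slope of fluorescence scaled to starting intensity during 10 to 20 s after thallium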
# WT yeast gro inh: growth inhibition of WT yeast, mitochondrial fusion screen | inhibition, % at 10 µM | 190,000 compounds, 2.1% hits | mitochondrial fusion phenotypic screen, WT strain; in the data active = inhibition above about 58%; tested in S. cerevisiae
# ROMK primary: human ROMK K+ channel modulation, primary screen. P48048. Tet-inducible ROMK, thallium flux fluorescence; actives lie on both sides. B-score at 10 µM. 130,000 compounds, 2% hits. AID 1918;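 active = signal ratio slope over the read window, or its plate-corrected B-score, at least 3 SD from the plate mean, either direction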;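 note: B-score of the F/F0 ratio slope over 7 to 12 s after thallium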
# Target sequence (P48048 whole entry, looked up): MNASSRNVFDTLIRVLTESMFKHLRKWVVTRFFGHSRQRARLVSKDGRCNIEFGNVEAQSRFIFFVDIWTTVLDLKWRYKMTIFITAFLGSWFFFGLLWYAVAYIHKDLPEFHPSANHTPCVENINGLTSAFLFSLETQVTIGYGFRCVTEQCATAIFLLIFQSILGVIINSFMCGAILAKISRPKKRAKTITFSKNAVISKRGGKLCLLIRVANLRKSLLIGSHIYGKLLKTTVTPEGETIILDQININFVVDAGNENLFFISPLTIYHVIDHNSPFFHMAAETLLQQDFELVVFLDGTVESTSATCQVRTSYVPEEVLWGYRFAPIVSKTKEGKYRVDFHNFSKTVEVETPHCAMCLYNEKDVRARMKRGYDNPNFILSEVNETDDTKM
# NCF1 inh: blocks human p47phox regulatory protein of NADPH oxidases; P14598; p47phox/p22phox peptide binding, fluorescence polarization, 2 h; inhibition, % at 24.7 µM; 220,000 compounds, 0.53% hits; AID 1274;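 active = inhibition above about 30%, limit read from the data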;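 note: 0% = p47phox with labelled peptide and 100% = labelled peptide alone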
# Target sequence (P14598 whole entry, looked up): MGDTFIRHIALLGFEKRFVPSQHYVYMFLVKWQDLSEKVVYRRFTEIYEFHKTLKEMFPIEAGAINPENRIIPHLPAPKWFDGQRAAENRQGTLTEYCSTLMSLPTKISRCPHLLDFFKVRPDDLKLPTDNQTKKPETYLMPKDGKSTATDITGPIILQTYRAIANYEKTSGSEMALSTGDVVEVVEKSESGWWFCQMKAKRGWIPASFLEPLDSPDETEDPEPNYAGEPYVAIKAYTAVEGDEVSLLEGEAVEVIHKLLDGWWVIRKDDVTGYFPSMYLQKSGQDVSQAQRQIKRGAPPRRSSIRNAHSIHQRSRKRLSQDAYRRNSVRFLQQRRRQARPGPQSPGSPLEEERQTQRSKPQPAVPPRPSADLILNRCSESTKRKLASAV
# RBBP9 inh: blocks human serine hydrolase RBBP9 | O75884 | recombinant RBBP9, FP-Rh probe fluorescence polarization | inhibition, % at 7.94 µM | 220,000 compounds, 0.2% hits | AID 1515;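 active = inhibition above the campaign mean of all tested compounds plus 3 SD, cut at about 14% in these data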;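 note: plate controls were DMSO wells with RBBP9 for no effect and wells lacking RBBP9 protein for full effect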
#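 Controls: DMSO-treated enzyme wells and wells lacking RBBP9 | Material: RBBP9 protein | Technique: Fluorescence polarization | Replication: Single well per compound, no replicates | Buffer or medium: Tris-NaCl-Pluronic buffer, pH 8.0 | Timing: 30 min compound preincubation, 45 min probe labeling, 25 °C | Read-out basis: Percent inhibition from mP, scaled between DMSO and no-protein wells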
# 14-3-3 Bad PPI: disrupts binding of bovine 14-3-3 zeta to phospho-Bad peptide; P63103; TR-FRET 14-3-3zeta/Dy647-pBad peptide displacement, 1 h; inhibition, % at 21.7 µM; 220,000 compounds, 0.71% hits;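 active = inhibition above about 70%, limit read from the data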;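 note: 0% = full 14-3-3 plus peptide FRET controls and 100% = background without 14-3-3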
# KCC2 sec1: KCC2 (human) modulation, secondary assay. normalised thallium flux (F/F0 slope) at 10 µM. 3,700 compounds, 15% hits. AID 1713. shares compounds with KCC2 mod. HEK293-KCC2, thallium flux, FluoZin2 fluorescence; active compounds read high;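 active = thallium flux slope above the same plate's solvent-only control mean plus 3 SD; inconclusive = the two replicate wells disagree; inactive = no significant difference from solvent-only control wells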
# KCC2 bumet counter: thallium flux persisting under bumetanide in KCC2 cells, counter-screen secondary assay. shares compounds with KCC2 mod. HEK293-KCC2 + bumetanide/ouabain, thallium flux FluoZin2; active compounds read high. normalized thallium flux at 10 µM. 3,700 compounds, 49% hits. AID 1714;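 active = thallium entry rate above the same plate's blocked-transporter control wells by more than 3 SD; inconclusive = the two repeat wells disagree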;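 note: raw slope of fluorescence over initial fluorescence between 10 and 20 s after thallium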
# KCC2 sec2: KCC2 (human) modulation, second secondary assay; normalized thallium flux at 10 µM; HEK293-KCC2, thallium flux FluoZin2 fluorescence; actives lie on both sides; F/F0 rise rate, 10–20 s post-thallium; shares compounds with KCC2 mod; 3,700 compounds, 23% hits;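 active = thallium flux slope more than 3 SD above or below the plate's solvent-only control mean, mostly below; inconclusive = the two repeat wells disagreed; inactive = no significant shift from solvent-only controls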;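 note: raw slope with 0.1% DMSO as baseline and bumetanide as block control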
# HEK293 Tl flux: counter-screen for KCC2 modulators: effect in parental HEK293 cells; shares compounds with KCC2 mod; thallium flux FluoZin2, ouabain; baseline-ratio fluorescence slope, 10–20 s after thallium; thallium flux rate (normalised fluorescence) at 10 µM; 3,700 compounds, 46% hits; AID 1716;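 active = thallium flux rate significantly above the same plate's solvent-only control wells, beyond their mean plus 3 SD; inconclusive = the two replicate wells gave conflicting results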
# KCC2 retest ouab: KCC2 (human) modulation, ouabain retest; 3,700 compounds, 48% hits; shares compounds with KCC2 mod; HEK293-KCC2, thallium flux FluoZin2 fluorescence; bidirectional: low = inhibitor, high = activator; raw Tl+ flux slope (below DMSO = inhibition, above = activation) at 10 µM; AID 1717;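 active = thallium flux slope beyond 3 SD from same-plate DMSO control mean in most replicates, usually higher, sometimes lower; inconclusive = repeat tests gave conflicting results; inactive = no significant difference from controls in most replicates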;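 note: slope of initial-normalized fluorescence between seconds 10 and 20 after thallium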
# HEK293 Tl flux2: acts in parental HEK cells, second KCC2 counter-screen | AID 1718 | HEK293 parental, thallium flux FluoZin-2 fluorescence slope | thallium flux slope at 10 µM | 3,700 compounds, 33% hits | shares compounds with KCC2 mod;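 active = thallium flux slope above the same plate's solvent-control mean plus 3 SD in both duplicate wells; inconclusive = duplicate wells that disagreed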;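 note: run without ouabain in cells lacking the KCC2 cotransporter; slope of fluorescence scaled to its starting value between 10 and 20 s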
# * hit, by the source's call; ? = inconclusive; · = not tested or not shown. Most compounds without a hit are left out; they make up all but 5.8% or so of the library.
SMILES,KCC2 mod,WT yeast gro inh,ROMK primary,NCF1 inh,RBBP9 inh,14-3-3 Bad PPI,KCC2 sec1,KCC2 bumet counter,KCC2 sec2,HEK293 Tl flux,KCC2 retest ouab,HEK293 Tl flux2
C/C(CC(=O)Nc1ccc2c(c1)OCCO2)=N\NC(=O)C(=O)Nc1ccccc1C,1.2,1,-0.88,-8,0,6,·,·,·,·,·,·
O=[N+]([O-])C(/C=C(/Cl)[N+](=O)[O-])=C(N1CCCCC1)N1CCCCC1,-1.1,·,·,-19,0,1,·,·,·,·,·,·
O=C(NC(=S)NCc1ccc(F)cc1)c1ccccc1,48*,54,-1.4,-6,-2,8,0.027*,0.053*,0.039*,0.021*,0.029*,0.023*
O=Cc1cc2ccccc2nc1SCCCF,-0.8,16,0.91,-10,-1,-9,·,·,·,·,·,·
COc1ccc(C2CC(c3cccs3)=NN2S(=O)(=O)c2ccc(C)cc2)cc1 (stereo unspecified),·,·,·,·,-9,·,·,·,·,·,·,·
O=C(CCc1nnc(COc2ccccc2)o1)NCc1ccccc1C(F)(F)F,-3.2*,-10,-0.11,-6,-6,-5,0.0074,0.0063,0.036,0.0039,0.017*,0.011
Cc1noc(C(=O)NCc2ccc(F)cc2)c1Cl,6.8*,-2,·,-11,-10,-1,0.0085,0.0067,0.029,0.007,0.021,0.0095
CCOC(=O)Cc1csc(NC(=O)c2ccc(OC)c(OC)c2)n1,-0.0054,40,·,-5,-7,-2,·,·,·,·,·,·
Clc1ccc(-c2nnc3n2CCCC3)cc1,-0.24,1,·,-16,-4,16,·,·,·,·,·,·
CCOC(=O)c1c(/N=C/C2=C(O)CCCC2=O)sc(C)c1C,-2.9,1,·,-8,-2,-4,·,·,·,·,·,·
Cc1cc(OCc2nc(-c3ccncc3)no2)cc(C)c1Cl,0.058,12,0.52,-6,-4,4,·,·,·,·,·,·
CCN(CC)S(=O)(=O)c1ccc(OC)c(NC(=O)COc2ccc3c(C)cc(=O)oc3c2)c1,-1.3,-8,·,-4,-6,-58,·,·,·,·,·,·
CNC(=O)CS(=O)CC(=O)Nc1cc(OCCOC)c(Cl)cc1Cl (stereo unspecified),1.6,11,·,-1,-6,-7,·,·,·,·,·,·
COc1ccccc1N1CCN(/N=C/C=C/c2ccccc2[N+](=O)[O-])CC1,-0.72,·,·,-7,-3,-5,·,·,·,·,·,·
Cn1c(C(=O)NCCN2CCN(c3ccccc3F)CC2)cc2c(=O)n(C)c3ccccc3c21,-4.7*,4,·,-13,-4,4,0.005,0.0048,0.022*,0.0076,?,0.011
O=C(NCCCCc1ccccc1)C1CC(c2ccccc2C(F)(F)F)=NO1 (stereo unspecified),-4.2*,·,·,-19,·,-1,0.008,0.0044,0.023*,0.0064,0.016*,0.0098
COc1cc(C)nc(NC(=S)N(C)C(=O)c2ccccc2)n1,6.2*,·,·,-7,-8,7,0.0093,0.019*,0.035,0.01*,0.026,0.012*
O=C(Cn1cnc2c(nnn2Cc2ccc(F)cc2)c1=O)N1CCCCC1,·,·,-0.22,3,2,5,0.0076,0.0057,0.03,0.0085,0.014*,0.012
Cc1nn(C)c(Cl)c1C(=O)NCC(=O)Nc1ccc(C(C)C)cc1,-0.36,-17,-0.014,-14,3,-7,·,·,·,·,·,·
CC12CCC(C(=O)NC3CCCCC3)([C@H](Br)C1=O)C2(C)C (stereo partly specified),0.087,·,-0.93,-3,-2,3,·,·,·,·,·,·
CC(=O)NCC1CCCN(c2nc3nonc3nc2N(C)Cc2ccccc2)C1 (stereo unspecified),-7*,0,0.37,-5,-10,-5,0.0098,0.0065,0.029*,0.0044,0.016*,0.012
COC(=O)C1CCN(C(=O)COC(=O)CCc2nc3ccccc3c(=O)[nH]2)CC1,4.6*,2,-0.051,-1,-10,9,0.0099,0.0072,0.035,0.0072,0.023,?
C/C(=N\NC(=S)Nc1ccc(C)c(C)c1)c1ccc(N2CCOCC2)cc1,5*,-3,·,-10,-9,12,0.011,0.033*,0.032,0.015*,0.023,0.011
COc1ccc(-c2nc(=S)c3ccc4ccccc4c3[nH]2)cc1,79*,10,0.32,-6,-4,-13,0.022*,0.11*,0.048*,0.086*,0.08*,0.04*
CC(C)CNC(=S)NC1CC2CCC(C1)N2Cc1ccccc1 (stereo unspecified),·,4,·,-15,2,2,·,·,·,·,·,·
SMILES,KCC2 mod,WT yeast gro inh,ROMK primary,NCF1 inh,RBBP9 inh,14-3-3 Bad PPI,KCC2 sec1,KCC2 bumet counter,KCC2 sec2,HEK293 Tl flux,KCC2 retest ouab,HEK293 Tl flux2
COc1ccc(N(C(=O)COc2ccc(C)cc2)S(=O)(=O)c2ccc(C)cc2)cc1,-0.016,29,0.65,-6,0,-18,·,·,·,·,·,·
O=C(CN1CCOCC1)NNc1c2ccccc2nc2ccccc12,0.96,·,-0.6,-1,8,7,·,·,·,·,·,·
CN1c2ccccc2Oc2nnc(Cl)cc21,0.14,-26,-0.15,-9,-5,-8,·,·,·,·,·,·
CC1=CN2C(=N)/C(=C/c3ccc(C)o3)C(=O)N=C2S1,8.8*,-9,·,-26,3,6,0.01,0.028*,0.032,0.013*,0.023,?
CCOc1ccc(-c2nc3n(c(=O)c2C#N)CCCS3)cc1,·,-7,·,-19,-11,2,·,·,·,·,·,·
Cc1cc(-n2cnc(-c3cn[nH]c3C)n2)no1,0.0043,·,0.17,-7,-1,-3,·,·,·,·,·,·
c1ccc(-c2n[nH]c3ccccc23)cc1,-2.9*,8,2.5,-10,1,0,0.0077,0.0061,0.03,0.0066,0.02,0.0096
O=C(CSc1nc(-c2ccccc2)nc2ccc(F)cc12)Nc1cccc(C(=O)O)c1,59*,·,·,-27,-2,1,0.0067,0.038*,?,0.048*,0.044*,0.029*
